Values after ≈ are worked out from the molar mass of the structure shown. Values joined by “and” are separate entries in the source; they are usually repeats but may differ in a detail not shown here. Identical values can stand only once.
Columns and labels:
[1] = Solubility; assay type: physicochemical
[2] = Stability in solution by 31P{1H} NMR; assay type: physicochemical; settings: for half-life in d6-DMSO:D2O mixture: d6-DMSO:D2O (1:1 / 50:50)
[3] = ref [34], cited from earlier work
[4] = tested on: plasmid (pBR322) DNA; assay: Electrophoresis mobility shift assay with plasmid DNA; assay type: binding; settings: metal/DNA ratios 0.25, 0.5, 1.0; 37 °C, 20 h
Outline: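 pBR322 plasmid DNA (20 μg/mL) in 5 mM Tris/HCl, 50 mM NaClO4, pH 7.39 was incubated with test compound at compound:DNA molar ratios of […] for 20 h at 37 °C in the dark. Free DNA and cisplatin-DNA adduct served as controls. Samples were run on 1% agarose in TAE for 1.5 h at 80 V, then stained 30 min with GelRed.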

[5] = tested on: Jurkat control (CN) cells; settings: 25 μM; ref [33]; cited from earlier work
[6] = tested on: normal T-lymphocytes (peripheral blood mononuclear cells: PBMC); settings: PBMC vs Jurkat; ref [34]; cited from earlier work
[7] = tested on: Jurkat-shBak cells (Bax/Bak-deficient Jurkat cells); settings: 25 μM; ref [33]; cited from earlier work

[Pd{C6H4(C(O)N=TPA-kC,N)-2}{C12H6N2(C6H4SO3Na)2}] [compound 5]
Solubility (H2O) [1]: 1.0 mM and 0.90 mg/mL | stability under biological testing conditions ([2]; 24 h): stable | stable in d6-DMSO solution over ([2]; d6-DMSO): over 2 days | half-life in d6-DMSO:D2O mixture [2]: above 4 days

O=C(N=P12CN3CN(CN(C3)C1)C2)c1ccccn1 [TPA=N-C(O)-2-NC5H4]
time to 50% decomposition in D2O ([3]; D2O): 12 h | half-life in d6-DMSO:D2O (1:1) ([3]; d6-DMSO:D2O (1:1)): 48 h

O=C(N=P12CN3CN(CN(C3)C1)C2)c1ccccc1Br [compound 1, TPA=N-C(O)-2BrC6H4]
change in electrophoretic mobility of pBR322 forms (CCC Form I, OC Form II) [4]: does not cause any shift for either form | Solubility (H2O) [1]: 28 mM (≈ 9940 µg/mL) | solubility in H2O [1]: 10000 µg/mL (≈ 28.2 mM) | half-life in D2O ([2]; D2O): 48 h | stability in DMSO solution ([2]; DMSO): over two weeks | half-life in d6-DMSO:D2O mixture [2]: 336 h

N.N.[Cl][Pt][Cl] [Cisplatin, cisplatin]
death of Jurkat control (CN) cells [5]: around 60% | times less toxic to PBMC than to Jurkat cell lines [6]: 70 times | death of Jurkat-shBak cells [7]: less than 8%

— PMC3466594 (Organometallics, 2012)
